Experimental data as given in ChEMBL document CHEMBL4400513, “Aurone derivatives as promising antibacterial agents against resistant Gram-positive pathogens” (Eur J Med Chem, 2019).
Values after ≈ are worked out from the molar mass of the structure shown. Active and inactive are the calls of the source. The rule behind the calls is not given here.

Experiments:
[1] = tested on: Bacteroides thetaiotaomicron; experiment: Bactericidal activity against Bacteroides thetaiotaomicron in anaerobic condition; format: functional, organism-based
How it was run: (§1)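 From the MIC plates, 10 µL from each well without growth was streaked onto agar suited to the organism and incubated under that organism's growth conditions. Colonies were then counted; MBC = lowest concentration allowing ≤1 colony, i.e. killing 99.9% of bacteria.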

[2] = tested on: Bacteroides thetaiotaomicron; experiment: Antimicrobial activity against Bacteroides thetaiotaomicron after 18 to 24 hrs in anaerobic condition by two-fold serial dilutions method; format: functional
How it was run: (§2)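 Precultures in BHI broth at 37 °C in an anaerobic cabinet, grown to log phase (OD600 ~0.6), then seeded at ~10^5 bacteria/mL. Two-fold dilutions from 0 to 500 µM, 0.2% DMSO final as control. Plates incubated anaerobically at 37 °C for 18–24 h, OD600 read; MIC = lowest concentration giving no visible growth; independent triplicate.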

Candida albicans = experiment: Antifungal activity against Candida albicans after 2 to 5 days by two-fold serial dilutions method; format: functional
Shigella flexneri = experiment: Bactericidal activity against Shigella flexneri in aerobic condition; format: functional, organism-based
How it was run: (§3)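 MH broth; log-phase bacteria (OD600 ~0.6) diluted to ~10^5 bacteria/mL and exposed to two-fold serial dilutions (0–500 µM; 0.2% DMSO final as vehicle control) at 37 °C, aerobic, 18–24 h. MIC is the lowest concentration preventing visible growth (OD600). MBC is found by streaking 10 µL from no-growth wells onto agar; the MBC is the concentration where ≤1 colony grew. n = 3.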

Cutibacterium acnes = experiment: Bactericidal activity against Propionibacterium acnes in aerobic condition; format: functional, organism-based; how it was run: as §1
Blautia producta = experiment: Bactericidal activity against Clostridium coccoides in anaerobic condition; format: functional, organism-based; how it was run: as §1
Bacillus subtilis [3] = experiment: Antimicrobial activity against Bacillus subtilis after 18 to 24 hrs in aerobic condition by two-fold serial dilutions method; format: functional
How it was run: (§4)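 Colonies grown overnight (~16 h) in Mueller-Hinton broth at 37 °C, 200 rpm, diluted 1/100 and grown to log phase (OD600 ~0.6), then diluted to ~10^5 bacteria/mL. Exposed to 0 to 500 µM in 1:2 series (0.2% DMSO final control), aerobic, 37 °C, 18–24 h. OD600 read; MIC = lowest concentration without visible growth; n = 3.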

Stachybotrys chartarum [4] = experiment: Antifungal activity against Stachybotrys chartarum after 2 to 5 days by two-fold serial dilutions method; format: functional
How it was run: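 Broth two-fold serial dilution MIC, 0 to 500 µM (1:2 steps), from 200 mM DMSO stocks; 0.2% DMSO final as vehicle control. Inoculum about 10^5 cells/mL. Strains maintained on potato dextrose agar and in RPMI medium. Plates held at room temperature for 2 to 5 days, OD600 read; MIC = lowest concentration preventing visible growth; independent triplicate.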

Clostridium botulinum = experiment: Bactericidal activity against Clostridium botulinum in anaerobic condition; format: functional, organism-based
Citrobacter farmeri = experiment: Antimicrobial activity against Citrobacter farmeri after 18 to 24 hrs in aerobic condition by two-fold serial dilutions method; format: functional; how it was run: as §4
Pseudomonas aeruginosa = experiment: Antimicrobial activity against Pseudomonas aeruginosa after 18 to 24 hrs in aerobic condition by two-fold serial dilutions method; format: functional; how it was run: as §4
Acinetobacter baumannii = experiment: Bactericidal activity against Acinetobacter baumannii in aerobic condition; format: functional, organism-based; how it was run: as §1
Aspergillus niger = experiment: Antifungal activity against Aspergillus niger after 48 hrs by two-fold serial dilutions method; format: functional
How it was run: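 Two-fold serial dilution MIC, 0 to 500 µM, from 200 mM DMSO stocks; 0.2% DMSO final as vehicle control. Inoculum about 10^5 cells/mL. Organism maintained on potato dextrose agar and in RPMI. Plates incubated 48 h at 35 °C, then OD600 read; MIC taken as lowest concentration with no visible growth; n = 3 independent runs.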

Fusarium graminearum [5] = experiment: Fungicidal activity against Fusarium graminearum; format: functional, organism-based
Clostridioides difficile = experiment: Bactericidal activity against Clostridium difficile in anaerobic condition; format: functional, organism-based; how it was run: as §1
Vibrio diabolicus [6] = experiment: Antimicrobial activity against Vibrio diabolicus after 18 to 24 hrs in aerobic condition by two-fold serial dilutions method; format: functional; how it was run: as §4
Stachybotrys chartarum [7] = experiment: Fungicidal activity against Stachybotrys chartarum; format: functional, organism-based
How it was run: (§5)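 Filamentous fungi grown on potato dextrose agar and tested in RPMI medium with two-fold serial dilutions (0–500 µM, 0.2% DMSO final). Plates held at room temperature for 2 to 5 days, then OD600 read; MIC taken as the lowest concentration with no visible growth. The fungicidal endpoint is ≤1 colony after streaking 10 µL of no-growth wells on agar. n = 3.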

Vibrio diabolicus [8] = experiment: Bactericidal activity against Vibrio diabolicus in aerobic condition; format: functional, organism-based; how it was run: as §3
Escherichia coli [9] = experiment: Bactericidal activity against Escherichia coli MRS in aerobic condition; format: functional, organism-based; how it was run: as §1
Fusarium graminearum [10] = experiment: Antifungal activity against Fusarium graminearum after 2 to 5 days by two-fold serial dilutions method; format: functional
How it was run: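 F. graminearum grown on potato dextrose agar and in RPMI medium. Broth microdilution by NCCLS, two-fold serial dilution 0–500 µM, DMSO 0.2% final as vehicle control. Plates kept at room temperature 2 to 5 days, OD600 read; MIC taken as lowest concentration with no visible growth. Independent triplicate.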

Staphylococcus aureus = experiment: Bactericidal activity against methicillin-resistant Staphylococcus aureus in aerobic condition; format: functional, organism-based
[11] = tested on: Streptococcus thermophilus; experiment: Antimicrobial activity against Streptococcus thermophilus after 18 to 24 hrs in anaerobic condition by two-fold serial dilutions method; format: functional; how it was run: as §2
BEAS-2B = experiment: Cytotoxicity against human BEAS2B cells assessed as reduction in cell viability after 48 hrs by Resazurin dye-based assay; details: for IC50: Homo sapiens, BEAS-2B; for Activity: human, beas-2b
How it was run: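 Normal human lung epithelial (BEAS-2B) and lung fibroblast (IMR-90) cells were grown in DMEM with 10% FCS. Cells were seeded at ~10^4/well, grown to confluence (48–72 h), then exposed to increasing concentrations for 48 h at 37 °C, 5% CO2, with 0.2% DMSO as control. Resazurin was added for 4 h and fluorescence read at 530/590 nm. Viability was normalized to DMSO wells and IC50 calculated.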

Enterococcus faecalis = experiment: Antimicrobial activity against Enterococcus faecalis after 18 to 24 hrs in anaerobic condition by two-fold serial dilutions method; format: functional
How it was run: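 BHI preculture at 37 °C brought to log phase (OD600 ~0.6), then ~10^5 bacteria/mL exposed to 0 to 500 µM (1:2 dilutions, 0.2% DMSO final control). Anaerobic conditions from a gas-pack system, 37 °C, 18–24 h. OD600 read; MIC = lowest concentration with no visible growth; n = 3.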

Escherichia coli [12] = experiment: Bactericidal activity against Escherichia coli […] K88 in aerobic condition; format: functional, organism-based
Penicillium verrucosum = experiment: Fungicidal activity against Penicillium verrucosum; format: functional, organism-based; how it was run: as §5
Bacillus subtilis [13] = experiment: Antimicrobial activity against Nisin-resistant Bacillus subtilis after 18 to 24 hrs in aerobic condition by two-fold serial dilutions method; format: functional
How it was run: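 Strains grown on LB at 37 °C aerobically, then in Mueller-Hinton broth overnight at 200 rpm and brought to log phase (OD600 ~0.6). About 10^5 bacteria/mL exposed to two-fold serial dilutions 0–500 µM, DMSO 0.2% final as control. Aerobic incubation at 37 °C for 18–24 h; OD600 read; MIC = lowest concentration inhibiting visible growth. n = 3.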

Citrobacter rodentium = experiment: Bactericidal activity against Citrobacter rodentium in aerobic condition; format: functional, organism-based; how it was run: as §1
Bacillus subtilis [14] = experiment: Bactericidal activity against Bacillus subtilis in aerobic condition; format: functional, organism-based; how it was run: as §1

Compound | Activity [1] | MIC [2] [µM] | MIC (Candida albicans) [µM] | Activity (Shigella flexneri) | Activity (Cutibacterium acnes) | Activity (Blautia producta) | MIC (Bacillus subtilis [3]) [µM] | MIC (Stachybotrys chartarum [4]) [µM] | Activity (Clostridium botulinum) | MIC (Citrobacter farmeri) [µM] | MIC (Pseudomonas aeruginosa) [µM] | Activity (Acinetobacter baumannii) | MIC (Aspergillus niger) [µM] | Activity (Fusarium graminearum [5]) | Activity (Clostridioides difficile) | MIC (Vibrio diabolicus [6]) [µM] | Activity (Stachybotrys chartarum [7]) | Activity (Vibrio diabolicus [8]) | Activity (Escherichia coli [9]) | MIC (Fusarium graminearum [10]) [µM] | other results
O=C1/C(=C/c2ccccc2)Oc2cc(O)cc(O)c21 | Active | > 500 | > 500 | Active | Active | Active | 62.5 to 125 (≈ 15.9 to 31.8 µg/mL) | > 500 | Active | > 500 | > 500 | Active | 62.5 (≈ 15.9 µg/mL) | Active | Active | > 500 | Active | Active | Active | 31.2 (≈ 7.95 µg/mL) | Activity (Staphylococcus aureus): Active; MIC [11]: 31.2 µM (≈ 7.95 µg/mL); IC50 (BEAS-2B): 280 µM; Activity (BEAS-2B): Dose-dependent effect; MIC (Enterococcus faecalis): 15.6 µM (≈ 3.97 µg/mL); Activity (Escherichia coli [12]): Active; Activity (Penicillium verrucosum): Active; MIC (Bacillus subtilis [13]): 31.2 µM (≈ 7.95 µg/mL); Activity (Citrobacter rodentium): Active; Activity (Bacillus subtilis [14]): Active
O=C1/C(=C/c2ccc(F)cc2)Oc2cc(O)cc(O)c21 | Active | > 500 | > 500 | Active | Active | Active | 62.5 (≈ 17 µg/mL) | > 500 | Active | > 500 | > 500 | Active | > 500 | Active | Active | > 500 | Active | Active | Active | > 500 | Activity (Staphylococcus aureus): Active; MIC [11]: 31.2 µM (≈ 8.51 µg/mL); IC50 (BEAS-2B): 590 µM; Activity (BEAS-2B): Dose-dependent effect; MIC (Enterococcus faecalis): 125 to 250 µM (≈ 34 to 68.1 µg/mL); Activity (Escherichia coli [12]): Active; Activity (Penicillium verrucosum): Active; MIC (Bacillus subtilis [13]): 31.2 µM (≈ 8.51 µg/mL); Activity (Citrobacter rodentium): Active; Activity (Bacillus subtilis [14]): Active
COc1cc(/C=C2\Oc3cc(O)cc(O)c3C2=O)ccc1OCc1ccccc1 | Active | > 500 | 125 (≈ 48.8 µg/mL) | Active | Active | Active | 7.8 (≈ 3.05 µg/mL) | > 500 | Active | > 500 | > 500 | Active | > 500 | Active | Active | > 500 | Active | Active | Active | 500 (≈ 195 µg/mL) | Activity (Staphylococcus aureus): Active; MIC [11]: 125 µM (≈ 48.8 µg/mL); IC50 (BEAS-2B): 190 µM; Activity (BEAS-2B): Dose-dependent effect; MIC (Enterococcus faecalis): 15.6 to 31.2 µM (≈ 6.09 to 12.2 µg/mL); Activity (Escherichia coli [12]): Active; Activity (Penicillium verrucosum): Active; MIC (Bacillus subtilis [13]): 3.9 µM (≈ 1.52 µg/mL); Activity (Citrobacter rodentium): Active; Activity (Bacillus subtilis [14]): Active
